Among the data in ChEMBL document CHEMBL2010694, “Indolyl and dihydroindolyl N-glycinamides as potent and in vivo active NPY5 antagonists” (Bioorg Med Chem Lett, 2012) are CLH, concentration and Ki values, retold here.

By Ki is commonly meant the dissociation constant of the complex between target and ligand, obtained from inhibition or displacement. A higher Ki goes with weaker binding.

Data set [1] relates to Liver microsomes. In words: Intrinsic clearance in human liver microsomes at 1 uM by LC/MS analysis. In kind it is ADME, Microsome. In a few lines: (§1)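 Compound incubated with human or rat liver microsomes; reaction quenched with acetonitrile, centrifuged, and remaining drug in supernatant measured by LC/MS to estimate T1/2, from which intrinsic clearance was derived.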
In general terms: Liver microsomes are vesicles of endoplasmic reticulum, rich in cytochrome P450 enzymes.

The test system of data set [2] is Liver microsomes. In words: Intrinsic clearance in rat liver microsomes at 1 uM by LC/MS analysis. In kind it is ADME, Microsome. In a few lines:
as §1

In the next data set the test system is Plasma. In words: Plasma concentration in Sprague-Dawley rat at 10 mg/kg, po by LC-MS/MS analysis. Format: ADME, organism-based. On the set-up: dose 10 mg/kg, route oral. As to conditions: in vivo. In a few lines:
(§2)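 Male Sprague-Dawley rats (300–350 g), femoral artery cannulated; single 10 mg/kg oral dose in an appropriate vehicle, N = 3. Blood taken predose, 1, 2 and 4 h; brains then collected and stored at -80 °C. Equal portions of plasma or homogenized brain from the three rats pooled per time point, protein precipitated, quantified by LC/MS/MS.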

For data set [3], the target named is T1, Neuropeptide Y receptor type 5 (Homo sapiens, UniProt Q15761).
T1 sequence (Q15761 whole entry): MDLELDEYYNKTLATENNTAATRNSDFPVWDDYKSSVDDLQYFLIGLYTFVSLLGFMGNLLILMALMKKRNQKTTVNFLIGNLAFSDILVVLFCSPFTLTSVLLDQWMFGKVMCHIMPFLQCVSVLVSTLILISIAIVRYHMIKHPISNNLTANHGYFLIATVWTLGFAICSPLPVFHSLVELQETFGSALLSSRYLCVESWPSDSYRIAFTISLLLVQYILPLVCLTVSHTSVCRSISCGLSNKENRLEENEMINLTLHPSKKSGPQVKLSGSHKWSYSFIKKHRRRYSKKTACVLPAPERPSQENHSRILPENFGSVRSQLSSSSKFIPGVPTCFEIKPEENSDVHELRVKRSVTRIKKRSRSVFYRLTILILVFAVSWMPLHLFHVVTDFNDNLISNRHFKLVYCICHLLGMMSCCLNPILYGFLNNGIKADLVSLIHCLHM
In words: Displacement of [125I]peptide YY from human NPY5 receptor. (Loss of bound radioactivity is the signal in a displacement assay; it reports binding, not function.)

The next data set deals with Brain. In words: Drug uptake in Sprague-Dawley rat brain at 10 mg/kg, po by LC-MS/MS analysis. In kind it is ADME, organism-based. The following applies: in vivo, read-out: Drug uptake. On the set-up: dose 10 mg/kg, route oral. In a few lines:
as §2

Regarding `CC(C)S(=O)(=O)NC[C@H]1CC[C@H](NC(=O)CN2CCOc3cc(Cl)ccc32)CC1`, the CLH in the data set with Liver microsomes [1] was determined as 2.9 L/min; in the data set on Liver microsomes [2] it was 35 mL/min. This compound gave a concentration in the data set with Plasma of 428 nM.
Compound `CC(C)S(=O)(=O)NC[C@H]1CC[C@H](NC(=O)CCN2CCc3ccccc32)CC1` came in with a Ki in data set [3] of 1.8 nM. The CLH stood at 5.8 L/min in the data set with Liver microsomes [1] and 7.1 mL/min with Liver microsomes [2]. The values for the concentration in the data set on Brain and with Plasma were 7 nM and 24 nM, respectively.
Consider `CC(C)S(=O)(=O)NC[C@H]1CC[C@H](NC(=O)CN2C(=O)COc3cc(Cl)ccc32)CC1`, for which the CLH in the data set with Liver microsomes [1] was 0.5 L/min; in the data set with Liver microsomes [2] it was 15 mL/min. This compound returned a concentration in the data set on Plasma of 480 nM.
In the case of `CC(C)S(=O)(=O)NC[C@H]1CC[C@H](NC(=O)Cn2ccc3c(Cl)cccc32)CC1`, in data set [3], the Ki came out at 1.7 nM.
The compound `CC(C)S(=O)(=O)NC[C@H]1CC[C@H](NC(=O)Cn2c(=O)sc3cc(Cl)ccc32)CC1` displayed an inhibition constant Ki in data set [3] of 0.9 nM. Besides, the CLH was 1 L/min with Liver microsomes [1] and 12 mL/min in the data set with Liver microsomes [2]. Also, the concentration came to 11 nM in the data set with Brain and 870 nM with Plasma.
Taken in the same sequence, the figures for `CC(C)S(=O)(=O)NC[C@H]1CC[C@H](NC(=O)Cn2ccc3cc(F)ccc32)CC1` were 2.2 nM, 0.6 L/min, 11 mL/min, 100 nM and 1300 nM.
Turning to `CC(C)S(=O)(=O)NC[C@H]1CC[C@H](NC(=O)CN2C(=O)CCc3cc(Cl)ccc32)CC1`, the results for the CLH in the data set with Liver microsomes [1] and in the data set on Liver microsomes [2] were 0.8 L/min and 40 mL/min, respectively. Moreover, the concentration in the data set on Brain came out at 17 nM; in the data set with Plasma it was 877 nM.
As for `CC(C)S(=O)(=O)NC[C@H]1CC[C@H](NC(=O)CN2CCc3cc(F)ccc32)CC1`, the Ki in data set [3] came out at 4 nM. For the same compound, the CLH with Liver microsomes [1] stood at 1.4 L/min; with Liver microsomes [2], 21 mL/min. Besides, the concentration turned out to be 117 nM with Brain and 2680 nM in the data set with Plasma.
Taken in the same sequence, the figures for `Cc1ccc2c(c1)CCN2CC(=O)N[C@H]1CC[C@H](CNS(=O)(=O)C(C)C)CC1` were 3.5 nM, 3.1 L/min, 54 mL/min, 477 nM and 6140 nM.
Taken in the same sequence, the figures for `CC(C)S(=O)(=O)NC[C@H]1CC[C@H](NC(=O)Cn2ccc3cc(F)c(F)cc32)CC1` were 0.9 nM, 2.5 L/min, 28 mL/min, 328 nM and 2080 nM.
For `CC(C)S(=O)(=O)NC[C@H]1CC[C@H](NC(=O)Cn2ccc3cc(C#N)ccc32)CC1`, in that order: 5.6 nM, 0.4 L/min, 8.7 mL/min, 43 nM and 769 nM.
In data set [3], `CC(C)S(=O)(=O)NC[C@H]1CC[C@H](NC(=O)Cn2ccc3ccccc32)CC1` showed a Ki of 1.5 nM. The CLH in the data set on Liver microsomes [1] is 1 L/min; in the data set on Liver microsomes [2] it was 27 mL/min. Moreover, the concentration in the data set on Brain is 81 nM; with Plasma, 460 nM.
For `CC(C)S(=O)(=O)NC[C@H]1CC[C@H](NC(=O)CN2CC(C)(C)c3cc(Cl)ccc32)CC1`, in that order: 1.1 nM, 14 L/min, 205 mL/min, 50 nM and 417 nM.
In turn, `CC(C)S(=O)(=O)NC[C@H]1CC[C@H](NC(=O)Cn2ccc3ccc(F)cc32)CC1` showed a Ki in data set [3] of 1.2 nM.
Consider `CC(C)S(=O)(=O)NC[C@H]1CC[C@H](NC(=O)Cn2ccc3cccc(Cl)c32)CC1`, for which the affinity in data set [3] corresponds to a Ki of 0.9 nM. This Ki and that of the compound before are within 1.5-fold of each other.
`CC(C)S(=O)(=O)NC[C@H]1CC[C@H](NC(=O)Cn2c(=O)oc3ccccc32)CC1` gave a Ki in data set [3] of 10 nM. Moreover, the CLH came out at 0.5 L/min with Liver microsomes [1] and 1.9 mL/min in the data set on Liver microsomes [2]. Besides, the concentration stood at 19 nM in the data set with Brain and 1640 nM in the data set on Plasma.
For the compound `Cc1cc2ccccc2n1CC(=O)N[C@H]1CC[C@H](CNS(=O)(=O)C(C)C)CC1`, in data set [3], the Ki was 8.9 nM. The CLH in the data set with Liver microsomes [1] was 1.1 L/min; with Liver microsomes [2], 49 mL/min. Moreover, the concentration in the data set on Brain is 49 nM; in the data set on Plasma, 242 nM.
In data set [3], `CC(C)S(=O)(=O)NC[C@H]1CC[C@H](NC(=O)CN2CCc3c2ccc(F)c3F)CC1` came in with an inhibitory constant (Ki) of 1.5 nM. Besides, the CLH in the data set on Liver microsomes [1] turned out to be 4.5 L/min; in the data set with Liver microsomes [2] it was 39 mL/min. In addition, the results for the concentration in the data set on Brain and in the data set with Plasma were 105 nM and 1520 nM, respectively.
`CC(C)S(=O)(=O)NC[C@H]1CC[C@H](NC(=O)Cc2c[nH]c3ccccc23)CC1` came in with a Ki in data set [3] of 12 nM. Moreover, the CLH was 0.5 L/min in the data set on Liver microsomes [1] and 3.4 mL/min in the data set on Liver microsomes [2]. The concentration in the data set on Brain came to 54 nM; in the data set on Plasma, 2560 nM.
As to `CC(C)S(=O)(=O)NC[C@H]1CC[C@H](NC(=O)Cn2ccc3ccc(Cl)cc32)CC1`, the Ki in data set [3] worked out at 1 nM. Moreover, the figures for the CLH in the data set with Liver microsomes [1] and with Liver microsomes [2] were 2.6 L/min and 37 mL/min, respectively. Further, the figures for the concentration in the data set on Brain and in the data set on Plasma were 134 nM and 157 nM, respectively.
For the compound `CC(C)S(=O)(=O)NC[C@H]1CC[C@H](NC(=O)CN2CCCc3cc(Cl)ccc32)CC1`, the results for the CLH in the data set on Liver microsomes [1] and in the data set on Liver microsomes [2] were 2.8 L/min and 36 mL/min, respectively. The concentration amounted to 88 nM in the data set on Brain and 498 nM in the data set with Plasma.
As to `CC(C)S(=O)(=O)NC[C@H]1CC[C@H](NC(=O)Cc2cn(C)c3ccccc23)CC1`, the affinity in data set [3] corresponds to a Ki of 2 nM. Moreover, the CLH was determined as 1.2 L/min in the data set with Liver microsomes [1] and 22 mL/min in the data set with Liver microsomes [2]. Besides, the concentration is 17 nM with Brain and 296 nM in the data set with Plasma.
